RGS4 act = potentiators or activators of RGS4; HEK293 M3R/inducible RGS4, carbachol calcium flux Fluo4; hits give low values; B-score at 10 µM; 0.92% of 310,000 active; AID 463111;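 active means B-score of the integrated calcium signal more than 4 SD below the library mean, with starting fluorescence not abnormally high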;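 further: negative B-score means reduced calcium response which marks RGS4 activation or potentiation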
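Material: M3R-expressing HEK293 line, RGS4 induced by doxycycline | Schedule: Overnight RGS4 induction, 30 min dye load 37 °C, 20 min compound RT | Measured by: Fluo4 fluorescence kinetic imaging of calcium | Read-out: Integrated calcium ratio converted to B score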
RGS4 block = human RGS4 inhibition. P49798. HEK293 M3R/RGS4 inducible, Fluo-4 calcium flux; hits give high values; triggered by carbachol at its EC20. B-score at 10 µM. 0.45% of 310,000 active. AID 463165;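 active means B-score, a plate-corrected calcium signal, over three deviations above library mean, with baseline fluorescence within five deviations of library mean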;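 further: RGS4 expression induced by doxycycline in cells with stable M3 receptor; B-score is computed from the integrated fluorescence ratio over baseline after carbachol; higher B-score means a larger calcium signal and so more RGS4 inhibition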
Target sequence (P49798 whole entry, looked up): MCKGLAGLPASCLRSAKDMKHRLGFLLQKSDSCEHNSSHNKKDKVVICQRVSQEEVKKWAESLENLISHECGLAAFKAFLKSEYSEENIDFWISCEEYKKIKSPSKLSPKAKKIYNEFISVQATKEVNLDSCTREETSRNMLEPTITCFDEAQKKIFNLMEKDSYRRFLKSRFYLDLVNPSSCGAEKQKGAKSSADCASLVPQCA
MrgX1 agonist = human MrgX1 receptor agonism, primary screen. Q96LB2. 0.44% of 310,000 active. MrgX1-HEK293 cells, Fluo-4 calcium fluorescence, agonist mode; hits give high values. B-score at 10 µM. AID 588627;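 active means calcium response B-score plate-corrected fluorescence ratio at least 3 library SD, with starting fluorescence B-score inside 5 SD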
Target sequence (Q96LB2 whole entry, looked up): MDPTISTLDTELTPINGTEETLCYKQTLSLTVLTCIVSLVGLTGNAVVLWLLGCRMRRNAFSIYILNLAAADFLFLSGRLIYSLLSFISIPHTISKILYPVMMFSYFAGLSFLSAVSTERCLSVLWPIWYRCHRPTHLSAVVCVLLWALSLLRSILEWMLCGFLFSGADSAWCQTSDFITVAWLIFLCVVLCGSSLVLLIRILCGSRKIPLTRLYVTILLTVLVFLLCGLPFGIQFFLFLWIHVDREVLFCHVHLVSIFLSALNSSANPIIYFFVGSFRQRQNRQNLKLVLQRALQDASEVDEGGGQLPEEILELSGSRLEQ
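Test system: HEK293 cells stably expressing human MrgX1 receptor; amount: 15,000 cells per well; doses: compound delivered in addition one of three; times: overnight plating before 1 h dye loading; detection: Fluo-4 NW calcium-flux fluorescence, kinetic read; read-out basis: B-scored fluorescence response ratio; controls: positive and negative controls per plate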
MrgX1 allo act = allosterically activates human MrgX1 receptor signaling; MrgX1-HEK293, Fluo-4 calcium flux, FDSS; hits give high values; AID 588675; B-score at 10 µM; Q96LB2; 0.63% of 310,000 active;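 active means plate-corrected calcium response at least 3 library SD above typical, normal starting fluorescence, not activating the receptor alone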;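 further: compound read alongside a low EC10 to EC30 dose of BAM8-22 agonist; peak minus trough fluorescence over baseline measured at the second addition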
MrgX1 antag = blocks BAM8-22 activation of human MrgX1 receptor | Q96LB2 | AID 588676 | MRGX1-HEK293 calcium flux, Fluo-4, BAM8-22 antagonism; hits give low values | B-score at 10 µM | 1.3% of 310,000 active;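 active means calcium-response B-score plate-corrected more than 3 library SD below zero, starting fluorescence within 5 deviations, no agonist response on first addition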;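 further: peak minus trough fluorescence over baseline after final BAM8-22 challenge near maximal dose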
MrgX1 allo conf = confirmation of human MrgX1 receptor positive allosteric modulators. 13% of 1,200 active. activation (ratio percentage), % at 10 µM. MrgX1-HEK293, Fluo-4 calcium fluorescence, FDSS. shares compounds with MrgX1 allo act;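 active means ratio at least 3 SD above the weak peptide control, stable starting fluorescence, no direct agonism earlier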;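 further: compound followed by low BAM8-22 agonist challenge near EC20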
HEK293 Ca flux = activity in parental HEK293 cells lacking MrgX1 | shares compounds with MrgX1 antag | Fluo-4 calcium fluorescence, FDSS | fluorescence ratio F(max-min)/F0 at 10 µM | 2% of 4,000 active;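 active means duplicate-averaged calcium fluorescence ratio at least three times the standard deviation of buffer wells, a nonspecific response in parental cells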
HEK293 Ca counter = activity in parental HEK293 cells without MrgX1; shares compounds with MrgX1 antag; parental HEK293 calcium flux, Fluo-4 fluorescence ratio; hits give high values; fluorescence ratio F(max-min)/F0 at 10 µM; 0.4% of 4,000 active; AID 624114;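 active means calcium fluorescence ratio, averaged over duplicates, at least 3 SD of the buffer-well ratio, meaning a nonspecific response in receptor-free cells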;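 further: untransfected parental HEK293 lacking MrgX1 used as counterscreen for MrgX1 allosteric activators; fluorescence change taken during the second addition on a kinetic imager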
HEK293 Ca cntr2 = counter-screen for MrgX1 activators: effect in parental HEK293 cells | shares compounds with MrgX1 antag | Fluo-4 calcium fluorescence (FDSS); hits give high values | fluorescence ratio F(max-min)/F0 at 10 µM | 8.7% of 4,000 active | AID 624115;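 active means calcium fluorescence ratio at least three times the spread of buffer wells, meaning a non-specific response in parental cells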
* marks the source's active call; other numbers are inactive results. Sampled rows, rich in hits. Any-hit rate of the full collection: about 3.5%.

Screening CCOC(=O)c1ccc(NC(=S)NCCCN2CCCC2=O)cc1 returned RGS4 act inactive, RGS4 block inactive, MrgX1 agonist inactive, MrgX1 allo act 8.6*, MrgX1 antag inactive, MrgX1 allo conf inactive, HEK293 Ca flux inactive, HEK293 Ca counter inactive and HEK293 Ca cntr2 inactive.
O=C(Cn1cc2c(n1)CCCCC2)Nc1ccccc1Cl was read as RGS4 act inactive, RGS4 block inactive, MrgX1 agonist inactive, MrgX1 allo act 8*, MrgX1 antag inactive, MrgX1 allo conf inactive, HEK293 Ca flux inactive, HEK293 Ca counter inactive and HEK293 Ca cntr2 inactive.
CS(=O)(=O)Oc1ccc2c(c1)O/C(=C\c1cccnc1)C2=O was read as RGS4 act inactive, RGS4 block inactive, MrgX1 agonist inactive, MrgX1 allo act inactive and MrgX1 antag inactive.
CC(=O)CSc1ccc(-c2nc3cc(C)c(C)cc3[nH]2)cn1 was read as RGS4 act inactive, RGS4 block inactive, MrgX1 agonist inactive, MrgX1 allo act inactive and MrgX1 antag inactive.
`Cc1cc(NC(=O)c2cccc(S(=O)(=O)N3CC(c4ccccc4)CC3=O)c2)no1` (stereo unspecified) gave RGS4 act inactive, RGS4 block inactive, MrgX1 agonist inactive, MrgX1 allo act 8.3*, MrgX1 antag inactive, MrgX1 allo conf inactive, HEK293 Ca flux inactive, HEK293 Ca counter inactive and HEK293 Ca cntr2 inactive.
Screening CC(=O)Nc1sc(/C(C#N)=C\c2cccc(Cl)c2)nc1-c1ccc(C)cc1 returned RGS4 act inactive, RGS4 block inactive, MrgX1 agonist inactive, MrgX1 allo act 20*, MrgX1 antag inactive, MrgX1 allo conf inactive, HEK293 Ca flux 0.065*, HEK293 Ca counter inactive and HEK293 Ca cntr2 59*.
Screening Cc1cc(Cl)ccc1OC(C)C(=O)Nc1ccccc1N1CCOCC1 (stereo unspecified) returned RGS4 act inactive, RGS4 block inactive, MrgX1 agonist inactive, MrgX1 allo act 15*, MrgX1 antag inactive, MrgX1 allo conf inactive, HEK293 Ca flux inactive, HEK293 Ca counter inactive and HEK293 Ca cntr2 inactive.
Screening O=C(NC(=Nc1nc2ccccc2o1)NC(=O)c1ccccc1)c1ccccc1 returned RGS4 act inactive, RGS4 block inactive, MrgX1 agonist inactive, MrgX1 allo act inactive and MrgX1 antag inactive.
C=CCN1C(=O)c2ccc(C(=O)N(CC)CC(=O)Nc3ccc(OC)cc3)cc2C1=O was read as RGS4 act inactive, RGS4 block inactive, MrgX1 agonist inactive, MrgX1 allo act inactive and MrgX1 antag inactive.
For CC(NS(=O)(=O)/C=C/c1ccccc1)C(=O)O (stereo unspecified) the results were RGS4 act inactive, RGS4 block inactive, MrgX1 agonist inactive, MrgX1 allo act 10*, MrgX1 antag inactive, MrgX1 allo conf inactive, HEK293 Ca flux inactive, HEK293 Ca counter inactive and HEK293 Ca cntr2 inactive.
Screening CCn1c(-c2cc(-c3ccc(C)c(C)c3)nc3ccccc23)n[nH]c1=S returned RGS4 act inactive, RGS4 block inactive, MrgX1 agonist inactive, MrgX1 allo act inactive and MrgX1 antag inactive.
For Cc1cccc(C(=O)N[C@H](C(=O)Nc2nccs2)C(C)C)c1 the results were RGS4 act inactive, RGS4 block inactive, MrgX1 agonist inactive, MrgX1 allo act 24*, MrgX1 antag inactive, MrgX1 allo conf inactive, HEK293 Ca flux inactive, HEK293 Ca counter inactive and HEK293 Ca cntr2 inactive.
COc1ccc(C2CC(c3ccccc3)=NN2C(=O)COC(=O)/C=C/c2ccc(O)c(OC)c2)cc1 (stereo unspecified) was read as RGS4 act inactive, RGS4 block inactive, MrgX1 agonist inactive, MrgX1 allo act inactive and MrgX1 antag inactive.
Screening CC(=O)N(c1ccccc1C)S(=O)(=O)c1ccc(Cl)cc1 returned RGS4 act inactive, RGS4 block inactive, MrgX1 agonist inactive, MrgX1 allo act 8.7*, MrgX1 antag inactive, MrgX1 allo conf inactive, HEK293 Ca flux inactive, HEK293 Ca counter inactive and HEK293 Ca cntr2 inactive.
Screening Cc1ccc(-c2cc(C)nc3ncnn23)cc1 returned RGS4 act inactive, RGS4 block inactive, MrgX1 agonist inactive, MrgX1 allo act 8.9*, MrgX1 antag inactive, MrgX1 allo conf inactive, HEK293 Ca flux inactive, HEK293 Ca counter inactive and HEK293 Ca cntr2 inactive.
`c1csc(-c2ccc3ccccc3n2)c1` gave RGS4 act inactive, RGS4 block inactive, MrgX1 agonist inactive, MrgX1 allo act inactive and MrgX1 antag inactive.
CN(C(=O)c1ccc(OC2CCN(CCc3ccccc3)CC2)cc1)C1CCOCC1 was read as RGS4 act inactive, RGS4 block inactive, MrgX1 agonist inactive, MrgX1 allo act inactive and MrgX1 antag inactive.
For NC(=O)c1ccc(Oc2ncc(C(F)(F)F)cc2Cl)cc1 the results were RGS4 act inactive, RGS4 block inactive, MrgX1 agonist inactive, MrgX1 allo act inactive and MrgX1 antag inactive.
Cn1ccc(/C=N/N=C2/NC(=O)CS2)n1 was read as RGS4 act inactive, RGS4 block inactive, MrgX1 agonist inactive, MrgX1 allo act inactive and MrgX1 antag inactive.
Screening COC(=O)C(C)(C)ONC(=O)Nc1ccc(Br)cc1 returned RGS4 act inactive, RGS4 block inactive, MrgX1 agonist inactive, MrgX1 allo act inactive and MrgX1 antag inactive.
For Cc1ccccc1Oc1ncnc2oc(-c3ccccc3)cc12 the results were RGS4 act inactive, RGS4 block inactive, MrgX1 agonist inactive, MrgX1 allo act 18*, MrgX1 antag inactive, MrgX1 allo conf 44%*, HEK293 Ca flux inactive, HEK293 Ca counter inactive and HEK293 Ca cntr2 inactive.
Screening Cc1ccccc1Nc1ncnc2c1cnn2-c1ccccc1 returned RGS4 act inactive, RGS4 block inactive, MrgX1 agonist inactive, MrgX1 allo act 11*, MrgX1 antag inactive, MrgX1 allo conf inactive, HEK293 Ca flux inactive, HEK293 Ca counter inactive and HEK293 Ca cntr2 inactive.
Screening COCCCn1c(=O)c2ccccc2n(Cc2cc(C(=O)OC)ccc2OC)c1=O returned RGS4 act inactive, RGS4 block inactive, MrgX1 agonist inactive, MrgX1 allo act inactive and MrgX1 antag inactive.

Bioassay records as filed in PubChem BioAssay.
